{
  "source": "ChEMBL document CHEMBL4316648",
  "about": "“Ipomeolides A and B, Resin Glycosides from Ipomoea pes-caprae and Combination Therapy of Ipomeolide A with Doxorubicin” (J Nat Prod, 2019)",
  "key": {"HL-60": {"test_system": "HL-60", "test": "Cytotoxicity in human HL60 cells assessed as reduction in cell viability incubated for 48 hrs by MTT assay", "type": "functional, cell-based", "summary_of_the_method": "(§1)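 Human tumour lines grown in DMEM with 10% fetal calf serum, 37 °C, 5% CO2, passaged at 60–70% confluency. About 5000 cells/well seeded in triplicate and grown 24 h. Medium then replaced with medium containing compound at various concentrations. After 48 h, MTT (5 mg/mL) added for 4 h. DMSO-soluble formazan read at 590 nm. Doxorubicin served as positive control.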"}, "MDA-MB-231": {"test_system": "MDA-MB-231", "test": "Cytotoxicity in human MDA-MB-231 cells assessed as reduction in cell viability incubated for 48 hrs by MTT assay", "type": "functional, cell-based", "summary_of_the_method": "as §1"}, "MCF7": {"test_system": "MCF7", "test": "Cytotoxicity in human MCF7 cells assessed as reduction in cell viability incubated for 48 hrs by MTT assay", "type": "functional, cell-based", "summary_of_the_method": "as §1"}, "A549": {"test_system": "A549", "test": "Cytotoxicity in human A549 cells assessed as reduction in cell viability incubated for 48 hrs by MTT assay", "type": "functional, cell-based", "summary_of_the_method": "as §1"}, "K562 [1]": {"test_system": "K562", "test": "Cytotoxicity in human K562 cells assessed as reduction in cell viability incubated for 72 hrs by MTT assay", "type": "functional", "details": "K562, 72 h, read-out: LD50 (the source's name)", "summary_of_the_method": "(§2)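 K562 cells were grown in DMEM with 10% fetal calf serum at 37 °C in 5% CO2. About 5000 cells per well were seeded and grown 24 h. Medium was then replaced with medium holding various compound concentrations for 72 h. Viability was measured by MTT (4 h), reading formazan in DMSO at 590 nm. Survival was compared with untreated control, in triplicate.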"}, "K562 [2]": {"test_system": "K562", "test": "Cytotoxicity in human K562 cells assessed as induction of cell death at 1 uM incubated for 72 hrs by MTT assay", "type": "functional", "summary_of_the_method": "as §2"}, "K562 [3]": {"test_system": "K562", "test": "Induction of apoptotic cell death in human K562 cells at 1 uM incubated for 72 hrs by Annexin V/propidium iodide staining based assay", "type": "functional", "summary_of_the_method": "(§3)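 K562 cells treated for 72 h with doxorubicin, the test agent, or the two combined. They were then stained with labelled annexin V and propidium iodide to show surface phosphatidylserine, and imaged by fluorescence microscopy.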"}, "K562 [4]": {"test_system": "K562", "test": "Potentiation of doxorubicin-induced cytotoxicity in human K562 cells assessed as induction of cell death in presence of 1 uM doxorubicin incubated for 72 hrs by MTT assay", "type": "functional", "details": "K562, 72 h, read-out: MEC", "summary_of_the_method": "(§4)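 K562 leukaemia cells seeded at equal numbers per well and exposed for 72 h to doxorubicin (1 or 2 μM), the test agent at varying concentrations, or both. Surviving cells counted relative to untreated control. Significance was taken as P < 0.05.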"}, "K562 [5]": {"test_system": "K562", "test": "Cytotoxicity in human K562 cells assessed as reduction in cell viability incubated for 48 hrs by MTT assay", "type": "functional, cell-based", "details": "K562, 48 h", "summary_of_the_method": "as §1"}, "K562 [6]": {"test_system": "K562", "test": "Toxicity in human K562 cells assessed as induction of apoptotic cell death at 4 uM incubated for 72 hrs by Annexin V/propidium iodide staining based assay", "details": "k562, 72 h", "summary_of_the_method": "as §3"}, "[7]": {"test": "Toxicity in human K562 cells assessed as reduction in cell viability incubated for 72 hrs by MTT assay", "type": "cell-based", "details": "read-out: LD50", "summary_of_the_method": "as §2"}, "K562 [8]": {"test_system": "K562", "test": "Potentiation of doxorubicin-induced cytotoxicity in human K562 cells assessed as induction of cell death at 4 uM in presence of 1 uM doxorubicin incubated for 72 hrs by MTT assay", "type": "functional", "summary_of_the_method": "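K562 cells were grown in DMEM with 10% FCS at 37 °C in 5% CO2 and seeded at about 5000 cells per well for 24 h. They were cotreated for 72 h with 1 or 2 μM doxorubicin plus varying test compound up to 10 μM. Survival was read by MTT at 590 nm against untreated control, in triplicate. Significance was set at P < 0.05.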"}, "K562 [9]": {"test_system": "K562", "test": "Potentiation of doxorubicin-induced apoptotic cell death in human K562 cells at 4 uM in presence of 1 uM doxorubicin incubated for 72 hrs by Annexin V/propidium iodide staining based assay", "type": "functional", "summary_of_the_method": "as §3"}, "K562 [10]": {"test_system": "K562", "test": "Potentiation of doxorubicin-induced cytotoxicity in human K562 cells assessed as induction of cell death at 1 to 10 uM in presence of 2 uM doxorubicin incubated for 72 hrs by MTT assay", "type": "functional, cell-based", "summary_of_the_method": "as §4"}, "K562 [11]": {"test_system": "K562", "test": "Potentiation of doxorubicin-induced cytotoxicity in human K562 cells assessed as induction of cell death at 3 to 10 uM in presence of 1 uM doxorubicin incubated for 72 hrs by MTT assay", "type": "functional, cell-based", "summary_of_the_method": "as §4"}, "K562 [12]": {"test_system": "K562", "test": "Potentiation of doxorubicin-induced cytotoxicity in human K562 cells assessed as induction of cell death in presence of doxorubicin incubated for 72 hrs by MTT assay", "type": "functional, cell-based", "details": "K562, 72 h", "summary_of_the_method": "as §4"}, "K562 [13]": {"test_system": "K562", "test": "Toxicity in human K562 cells assessed as reduction in cell viability up to 10 uM incubated for 72 hrs by MTT assay", "type": "cell-based", "details": "k562, 72 h", "summary_of_the_method": "as §4"}},
  "note": "pIC50: −log10 of the molar value. Calls of active or inactive are those of the source. No cut-off for these calls is given here.",
  "data": [
    {"smiles": "CCCCCCCCCCCC(=O)O[C@H]1[C@H](O[C@@H]2[C@@H](O[C@@H]3O[C@@H](C)[C@H](OC(=O)[C@@H](C)CC)[C@H]4OC(C)(C)O[C@@H]34)[C@H]3OC(=O)CCCCCCCCC[C@@H](CCCCC)O[C@@H]4O[C@H](C)[C@@H]5OC(C)(C)O[C@@H]5[C@H]4O[C@@H]3O[C@H]2C)O[C@@H](C)[C@H](O[C@@H]2O[C@@H](C)[C@H](O)[C@H]3OC(C)(C)O[C@@H]23)[C@H]1O", "values": [
      {"measurement": "Activity", "setting": "HL-60", "result": "inactive"},
      {"measurement": "Activity", "setting": "MDA-MB-231", "result": "inactive"},
      {"measurement": "Activity", "setting": "MCF7", "result": "inactive"},
      {"measurement": "Activity", "setting": "A549", "result": "inactive"}
    ]},
    {"smiles": "COc1cccc2c1C(=O)c1c(O)c3c(c(O)c1C2=O)C[C@@](O)(C(=O)CO)C[C@@H]3O[C@H]1C[C@H](N)[C@H](O)[C@H](C)O1", "note": "[DOXORUBICIN]", "values": [
      {"measurement": "CC50", "setting": "K562 [1]", "result": 2, "unit": "µM"},
      {"measurement": "Activity", "setting": "K562 [2]", "result": 11, "unit": "%"},
      {"measurement": "Activity", "setting": "K562 [3]", "result": "inactive"}
    ]},
    {"smiles": "CCCCCCCCCCCC(=O)O[C@H]1[C@H](O[C@@H]2[C@@H](O[C@@H]3O[C@@H](C)[C@H](OC(=O)[C@@H](C)CC)[C@@H](O)[C@H]3O)[C@H]3OC(=O)CCCCCCCCC[C@@H](CCCCC)O[C@@H]4O[C@H](C)[C@H](O)[C@H](O)[C@H]4O[C@@H]3O[C@H]2C)O[C@@H](C)[C@H](O[C@@H]2O[C@@H](C)[C@H](O)[C@@H](O)[C@H]2O)[C@H]1O", "values": [
      {"measurement": "minimal effective concentration", "setting": "K562 [4]", "result": 4, "unit": "µM"},
      {"measurement": "Activity", "setting": "HL-60", "result": "inactive"},
      {"measurement": "pIC50", "setting": "K562 [5]", "result": 4.74},
      {"measurement": "Activity", "setting": "K562 [6]", "result": "Non-Toxic"},
      {"measurement": "Activity", "setting": "MDA-MB-231", "result": "inactive"},
      {"measurement": "CC50 at 72 h", "setting": "[7]", "result": 20, "unit": "µM"},
      {"measurement": "Activity", "setting": "MCF7", "result": "inactive"},
      {"measurement": "Activity", "setting": "K562 [8]", "result": 47, "unit": "%"},
      {"measurement": "Activity", "setting": "K562 [9]", "result": "Active"},
      {"measurement": "Activity", "setting": "K562 [10]", "result": "Active"},
      {"measurement": "Activity", "setting": "K562 [11]", "result": "Active"},
      {"measurement": "pIC50", "setting": "K562 [12]", "result": 5.07},
      {"measurement": "Activity", "setting": "A549", "result": "inactive"},
      {"measurement": "Activity", "setting": "K562 [13]", "result": "Non-Toxic"}
    ]},
    {"smiles": "CCCCCCCCCCCC(=O)O[C@H]1[C@H](O[C@@H]2[C@@H](O[C@@H]3O[C@@H](C)[C@H](OC(=O)[C@@H](C)CC)[C@@H](O)[C@H]3OC(=O)/C=C/c3ccccc3)[C@H]3OC(=O)CCCCCCCCC[C@@H](CCCCC)O[C@@H]4O[C@H](C)[C@@H]5OC(C)(C)O[C@@H]5[C@H]4O[C@@H]3O[C@H]2C)O[C@@H](C)[C@H](O[C@@H]2O[C@@H](C)[C@H](O)[C@H]3OC(C)(C)O[C@@H]23)[C@H]1O", "values": [
      {"measurement": "Activity", "setting": "HL-60", "result": "inactive"},
      {"measurement": "Activity", "setting": "MDA-MB-231", "result": "inactive"},
      {"measurement": "Activity", "setting": "MCF7", "result": "inactive"},
      {"measurement": "Activity", "setting": "A549", "result": "inactive"}
    ]}
  ]
}
